Measured values: BindingDB's records for doi:10.1021/jm00343a011 (1982)

Columns and labels:
[1] = target: T1, Malate dehydrogenase, cytoplasmic (Sus scrofa, UniProt P11708); experiment: Ability to inhibit cytoplasmic malate dehydrogenase
T1 sequence (P11708 whole entry): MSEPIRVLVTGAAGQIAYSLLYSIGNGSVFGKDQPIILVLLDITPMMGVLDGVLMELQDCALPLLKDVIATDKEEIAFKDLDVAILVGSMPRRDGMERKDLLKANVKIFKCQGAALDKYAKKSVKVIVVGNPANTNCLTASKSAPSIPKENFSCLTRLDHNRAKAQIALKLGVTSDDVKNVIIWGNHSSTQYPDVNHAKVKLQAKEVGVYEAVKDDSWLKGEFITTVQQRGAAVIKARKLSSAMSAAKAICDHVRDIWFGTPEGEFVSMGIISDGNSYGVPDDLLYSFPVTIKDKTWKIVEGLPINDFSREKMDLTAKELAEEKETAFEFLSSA
Method in brief: (§1)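 Pig heart enzyme (cytoplasmic or mitochondrial form), diluted in 0.05 M Tris pH 7.4 with 1% BSA to give 0.022–0.027 OD/min at 340 nm. Cuvette holds 0.05 M Tris pH 8.4, L-malate, NAD+ and Me2SO ± inhibitor. Equilibrated at 25 °C, then started with enzyme. Five inhibitor concentrations in triplicate; I50 from least-squares dose-response line.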

[2] = target: T2, Malate dehydrogenase, mitochondrial (Sus scrofa, UniProt P00346); experiment: Ability to inhibit mitochondrial malate dehydrogenase; method in brief: as §1
T2 sequence (P00346 whole entry): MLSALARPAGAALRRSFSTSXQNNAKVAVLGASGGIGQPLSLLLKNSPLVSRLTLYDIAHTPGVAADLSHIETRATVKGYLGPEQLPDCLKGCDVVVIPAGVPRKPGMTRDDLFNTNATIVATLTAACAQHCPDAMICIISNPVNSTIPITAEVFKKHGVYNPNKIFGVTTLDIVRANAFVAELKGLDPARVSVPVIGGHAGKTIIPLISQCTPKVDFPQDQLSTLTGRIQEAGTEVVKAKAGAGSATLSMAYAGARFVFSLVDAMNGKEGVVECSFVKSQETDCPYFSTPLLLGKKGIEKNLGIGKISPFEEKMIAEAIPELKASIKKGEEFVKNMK

SMILES	IC50 [1] [µM]	IC50 [2] [µM]
CS(=O)(=O)c1ccc2c(O)c(C(=O)O)cnc2c1	437	661
O=C(O)c1cnc2cc(OCCOc3ccccc3)ccc2c1O	–	60.3
O=C(O)c1cnc2cc(OCCOc3ccc(Br)cc3)ccc2c1O	–	5.13
CN(C)c1ccc2c(O)c(C(=O)O)cnc2c1	372	479
O=C(O)c1cnc2cc(OCCOc3ccc(Oc4ccccc4)cc3)ccc2c1O	81.3	2.45
O=C(O)c1cnc2cc(OCc3c(Cl)c(Cl)c(Cl)c(Cl)c3Cl)ccc2c1O	–	4.79
O=C(O)c1cnc2cc(OCc3cccc4ccccc34)ccc2c1O	–	13.2
O=C(O)c1cnc2cc(OCc3ccc(F)cc3)ccc2c1O	–	39.8
NC(=O)c1ccc2c(O)c(C(=O)O)cnc2c1	603	741
O=C(O)c1cnc2cc(OCCc3ccc(F)cc3)ccc2c1O	–	14.8
O=C(O)c1cnc2cc(OCCc3ccccc3)ccc2c1O	155	38
O=C(O)c1cnc2cc(Cl)ccc2c1O	4680	3630
NS(=O)(=O)c1ccc2c(O)c(C(=O)O)cnc2c1	692	955
O=C(O)c1cnc2cc(OCc3ccccc3)ccc2c1O	–	32.4
O=C(O)c1cnc2cc(OCCc3ccc(Oc4ccccc4)cc3)ccc2c1O	61.7	1.82
O=C(O)c1cnc2cc(OCc3ccc4ccccc4c3)ccc2c1O	–	4.07
CC(=O)c1ccc2c(O)c(C(=O)O)cnc2c1	912	912
O=C(O)c1cnc2cc(OCCOc3ccc(F)cc3)ccc2c1O	–	18.2
O=C(O)c1cnc2cc(OCCc3ccc4ccccc4c3)ccc2c1O	72.4	2.19
O=C(O)c1cnc2cc(OCc3ccc(Oc4ccccc4)cc3)ccc2c1O	30.9	1.48
O=C(O)c1cnc2cc(OCCc3ccc(Br)cc3)ccc2c1O	91.2	2.51
O=C(O)c1cnc2cc(F)ccc2c1O	11000	10500
O=C(O)c1ccc2c(O)c(C(=O)O)cnc2c1	1290	1070
O=C(O)c1cnc2cc([N+](=O)[O-])ccc2c1O	1200	1910
O=C(O)c1cnc2cc(S(=O)(=O)O)ccc2c1O	3090	2140
O=C(O)c1cnc2cc(OCCOc3ccc4ccccc4c3)ccc2c1O	–	1.58
O=C(O)c1cnc2cc(OCc3ccc(Cl)c(Cl)c3)ccc2c1O	–	4.79
O=C(O)c1cnc2cc(OCc3ccc(Br)cc3)ccc2c1O	–	6.76
O=C(O)c1cnc2cc(O)ccc2c1O	955	490
